Here are results for two compounds from article PMC4201501 (Journal of chromatography. B, Analytical technologies in …, 2014).

Each structure is given as a SMILES string. Like-named read-outs stand apart in the source and are kept apart here.

Data set [1] has as its system human breast and pancreatic cancers. Conditions: cited from earlier work.
Data set [2] is classed as in vivo, CD-1 mice. Conditions: CD-1, mouse, plasma, 40 mg/kg.
Data set [3] concerns MDM2 protein. Conditions: cited from earlier work.
A short description of data set [4]: Autosampler stability of extracted plasma samples. In kind it is physicochemical, mouse. The settings on record: extracted plasma sample, 4°C, 36 h. In a few lines: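 Extracted mouse-plasma QC samples (1.94, 81.0, 129.6 ng/mL; IS 16.2 ng/mL) were prepared by n-hexane–dichloromethane–2-propanol (20:10:1) extraction, dried under nitrogen at 40°C, and reconstituted in ACN–water 50:50. They were injected immediately (time 0), then re-injected after 36 h at 4°C in the autosampler. Quantitation was by C18 gradient LC–positive ESI MRM, as percentage of intact compound versus time 0.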

The nature of data set [5]: Stability of stock solutions at room temperature. In kind it is physicochemical. The settings on record: stock solution in acetonitrile, room temperature (25°C), at least 24 h. In a few lines: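 Primary stock solutions (10 mM in acetonitrile) of test compound and internal standard were held at room temperature (25°C) for 6, 12 and 24 h before analysis.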
A short description of data set [6]: Stability of SP-141 in mouse plasma. It counts as in vitro ADME. Conditions: for percentage of intact compound remaining after three freeze-thaw cycles: three freeze-thaw cycles (-20°C/room temperature).

Regarding `COc1ccc2[nH]c3c(-c4cccc5ccccc45)nccc3c2c1` [SP-141, 6-methoxy-1-(naphthalen-1-yl)-9H-pyrido[3,4-b]indole], in data set [1], the “potency against human breast and pancreatic cancers” value is listed as “high potency”; the “toxicity at doses leading to tumor regression” value is “without any observable toxicity”. In addition, in data set [2] (ip), the AUC(0-inf) came to 13200 ng·h/mL, the AUC(0-t) stood at 12600 ng·h/mL, the Cmax was 4420 ng/mL and the Tmax was 10 min. In data set [2] (ip), this compound gave a concentration at 10 min of 4420 ng/mL, a concentration at 24 h of less than 150 ng/mL and a half-life of 107 min. Also, in data set [2] (iv), the AUC(0-inf) came to 8540 ng·h/mL, the AUC(0-t) amounted to 8340 ng·h/mL, the Cmax amounted to 5530 ng/mL and the concentration at 5 min is 5530 ng/mL. Moreover, in data set [2] (iv), the concentration at 24 h is less than 20 ng/mL and the half-life is 58.8 min. Besides, the “binding to the MDM2 protein” value in data set [3] was “directly binds”. Also, the “percentage of intact compound in the autosampler” value (“percentage … in the autosampler” below) in data set [4] (1.94 ng/mL) is given as 96.3% ± 2.7%. For the same compound, the “percentage … in the autosampler” value in data set [4] (81.0 ng/mL) is 98.5% ± 3.1%. In addition, the “percentage … in the autosampler” value in data set [4] (129.6 ng/mL) was 96.8% ± 0.6%. Besides, the “stability of stock solution” value in data set [5] was “stable”. In data set [6] (1.94 ng/mL), the “percentage of intact compound remaining after three freeze-thaw cycles” value is on record as 96.4% ± 0.6%. In data set [6] (81.0 ng/mL), the “percentage of intact compound remaining after three freeze-thaw cycles” value is reported as 96.2% ± 2.4%. Besides, the “percentage of intact compound remaining after three freeze-thaw cycles” value in data set [6] (129.6 ng/mL) was 99.3% ± 2.5%. In addition, the “compound remained intact after 24-h storage” value in data set [6] (4°C, 24 h, all QC concentrations) is given as “more than 95.3%”. In addition, the “stability in plasma at room temperature” value in data set [6] (25°C, up to 24 h, prior to extraction) is “relatively stable”. Besides, in data set [6] (37°C, 24 h, all QC concentrations), the “compound remaining after 24-h incubation” value is recorded as “more than 83.0%”. Also, in data set [6] (−80°C, 4 weeks, all concentrations tested), the “intact drug remained after storage for 4 weeks” value was “more than 92.2%”.

As to `COc1ccc2c(c1)[nH]c1c(-c3ccc4ccccc4c3)nccc12` [SP-157, 7-methoxy-1-(naphthalen-2-yl)-9H-pyrido[3,4-b]indole, reference compound], the “stability of stock solution” value in data set [5] is “stable”.

As usually defined, the AUC(0-inf) is total exposure, with the tail of the curve extrapolated. High values mean high exposure, low ones low exposure. As usually defined, the AUC(0-t) is exposure summed from dosing to a finite time, without extrapolation to infinity. A higher AUC(0-t) goes with more exposure. In general, Cmax refers to the maximum level reached in the sampled fluid or tissue. In general, Tmax refers to the time at which the peak concentration occurs. By half-life is commonly meant the time needed for the level to fall by half in the phase considered. A high value points to slow decline.
